Test results as given in ChEMBL document CHEMBL1144293, “4-(2-Pyridyl)piperazine-1-benzimidazoles as potent TRPV1 antagonists” (Bioorg Med Chem Lett, 2005).
pIC50: −log10 of the molar value.

Columns and labels:
[1] = target: T1, Transient receptor potential cation channel subfamily V member 1 (Homo sapiens, UniProt Q8NER1); assay: Antagonist activity in pH 5.5-induced FLIPR assays in HEK293 cells expressing human TRPV1; type: functional, cell-based
Procedure, shortened: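 Human TRPV1-expressing HEK293 line stimulated by low pH (pH 5.5) as agonist; antagonism measured as inhibition of calcium influx by FLIPR. IC50 reported as mean ± SEM from at least three determinations.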

[2] = target: T1, Transient receptor potential cation channel subfamily V member 1; assay: Antagonist activity in capsaicin-induced FLIPR assays in HEK293 cells expressing human TRPV1; type: functional, cell-based
Procedure, shortened: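 HEK293 cells stably expressing human TRPV1; channel activated with 100 nM capsaicin and block of the calcium influx read on a fluorometric imaging plate reader (FLIPR). IC50 given as mean ± SEM of at least three determinations.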

[3] = Clearance value in rat at single dose of 3 mg/kg iv dose; conditions: in vivo
[4] = Terminal half life value in rat at single dose of 3 mg/kg intravenously; type: ADME, organism-based; parameters: dose 3 mg/kg, route intravenous; conditions: in vivo, iv
Procedure, shortened: (§1)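 Rat pharmacokinetics: systemic exposure estimated after a single 3 mg/kg intravenous dose and, separately, a single 30 mg/kg oral dose. Parameters derived include Vd, CL, terminal t1/2, Tmax, Cmax and oral bioavailability (F%).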

[5] = Volume distribution in rat at single dose of 3 mg/kg intravenously; type: ADME, organism-based; parameters: dose 3 mg/kg, route intravenous; conditions: in vivo, iv; procedure, shortened: as §1
[6] = Terminal half life value in rat at single dose of 3 mg/kg iv dose; conditions: in vivo
[7] = Time taken for cmax value in rat at single dose of 30 mg/kg oral dose; type: ADME, organism-based; parameters: dose 30 mg/kg, route oral; conditions: in vivo; procedure, shortened: as §1
[8] = Clearance value in rat at single dose of 3 mg/kg intravenously; type: ADME, organism-based; parameters: dose 3 mg/kg, route intravenous; conditions: in vivo, iv; procedure, shortened: as §1
[9] = Bioavailability in rat (single dose 30 mg/kg p.o.); type: ADME, organism-based; conditions: in vivo, po; procedure, shortened: as §1
[10] = Cmax value in rat at single dose of 30 mg/kg oral dose; type: ADME, organism-based; parameters: dose 30 mg/kg, route oral; conditions: in vivo; procedure, shortened: as §1
[11] = Bioavailability in rat at single dose of 30 mg/kg orally; conditions: in vivo, oral

T1 sequence (Q8NER1 whole entry): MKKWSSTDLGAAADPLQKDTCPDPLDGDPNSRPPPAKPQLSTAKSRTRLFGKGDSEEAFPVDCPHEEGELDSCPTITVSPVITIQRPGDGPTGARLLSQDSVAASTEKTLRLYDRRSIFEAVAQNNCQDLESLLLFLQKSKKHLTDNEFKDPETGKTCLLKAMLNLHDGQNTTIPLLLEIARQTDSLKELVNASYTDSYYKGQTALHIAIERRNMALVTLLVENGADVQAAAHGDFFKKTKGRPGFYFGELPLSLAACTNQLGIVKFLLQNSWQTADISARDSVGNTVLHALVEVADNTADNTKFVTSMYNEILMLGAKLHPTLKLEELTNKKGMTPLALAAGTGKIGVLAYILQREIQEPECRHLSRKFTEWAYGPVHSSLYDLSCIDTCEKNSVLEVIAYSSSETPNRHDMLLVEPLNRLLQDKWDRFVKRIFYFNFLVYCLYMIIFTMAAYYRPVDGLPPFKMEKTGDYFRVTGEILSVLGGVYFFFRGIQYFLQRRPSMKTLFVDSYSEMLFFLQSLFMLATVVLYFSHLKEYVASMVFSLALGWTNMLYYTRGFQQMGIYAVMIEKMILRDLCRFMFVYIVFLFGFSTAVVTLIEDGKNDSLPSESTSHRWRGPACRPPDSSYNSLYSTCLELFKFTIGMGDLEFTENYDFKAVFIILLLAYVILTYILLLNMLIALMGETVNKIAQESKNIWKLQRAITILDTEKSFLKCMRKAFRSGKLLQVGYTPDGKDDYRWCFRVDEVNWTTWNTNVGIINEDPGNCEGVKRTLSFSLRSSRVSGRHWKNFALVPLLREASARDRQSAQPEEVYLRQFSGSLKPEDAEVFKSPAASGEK

SMILES	pIC50 [1]	pIC50 [2]	further results
Cc1cc2nc(N3CCN(c4ncccc4Cl)C[C@H]3C)[nH]c2cc1C	5.00	6.95	
C[C@@H]1CN(c2ncccc2Cl)CCN1c1nc2cc(C(C)(C)C)ccc2o1	5.85		
C[C@@H]1CN(c2nsnc2Cl)CCN1c1nc2ccc(C(C)(C)C)cc2[nH]1	< 5.00	6.11	
CC(C)(C)c1ccc2oc(N3CCN(c4ncccc4Cl)CC3)nc2c1	< 5.00	5.67	
C[C@@H]1CN(c2ncccc2Cl)CCN1c1nc2ccc(C(C)(C)C)cc2[nH]1	6.98	7.04	clearance [3]: 133 mL/min/kg; half-life [4]: 35.4 min; Vd [5]: 6.87 L/kg; half-life [6]: 36 min; Tmax [7]: 180 min; clearance [8]: 134 mL/min/kg; bioavailability [9]: 19.7%; Cmax [10]: 300 ng/mL; bioavailability [11]: 19.7%
Cc1cccnc1N1CCN(c2nc3ccc(C(C)(C)C)cc3[nH]2)[C@H](C)C1	6.22		
CC(C)(C)c1ccc(NC(=O)N2CCN(c3ncccc3Cl)CC2)cc1			bioavailability [9]: 15%
Cc1cc2nc(N3CCN(c4ncccc4Cl)CC3)n(C)c2cc1C	< 4.60	5.26	
C[C@H]1CN(c2ncccc2Cl)CCN1c1nc2ccc(C(C)(C)C)cc2[nH]1	5.44	6.02	
CC(C)(C)c1ccc2nc(N3CCN(c4ncccc4Cl)CC3)[nH]c2c1	5.77	6.87	
C[C@@H]1CN(c2ncccc2C(F)(F)F)CCN1c1nc2ccc(C(C)(C)C)cc2[nH]1	5.75	7.49	
C[C@@H]1CN(c2ncccc2Cl)CCN1c1nc2ccc(Cl)cc2[nH]1		6.49	
COc1ccc2nc(N3CCN(c4ncccc4Cl)C[C@H]3C)[nH]c2c1		6.18	
Cc1cc2nc(N3CCN(c4ncccc4Cl)C[C@@H]3C)[nH]c2cc1C	< 4.60	5.24	
